For series [1], the target named is T1, Proteinase-activated receptor 1 (Homo sapiens, UniProt P25116).
T1 sequence (P25116 whole entry): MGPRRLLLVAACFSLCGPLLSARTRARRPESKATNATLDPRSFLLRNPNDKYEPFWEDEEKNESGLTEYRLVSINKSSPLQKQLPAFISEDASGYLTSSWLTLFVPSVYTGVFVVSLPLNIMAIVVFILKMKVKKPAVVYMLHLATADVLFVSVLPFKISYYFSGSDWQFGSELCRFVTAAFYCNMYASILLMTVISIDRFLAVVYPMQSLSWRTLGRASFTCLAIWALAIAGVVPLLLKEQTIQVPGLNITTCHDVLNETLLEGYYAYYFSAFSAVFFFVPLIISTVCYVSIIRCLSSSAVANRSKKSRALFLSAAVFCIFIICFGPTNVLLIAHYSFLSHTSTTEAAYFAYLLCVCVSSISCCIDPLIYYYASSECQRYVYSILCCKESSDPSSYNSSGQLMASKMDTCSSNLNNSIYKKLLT
As to the kind of experiment: Antagonist activity at human PAR1 expressed in HEK293 cells co-expressing Galpha15 assessed as inhibition of haTRAP-induced calcium mobilization preincubated for 15 mins followed by haTRAP addition by calcium-4 dye based FLIPR assay. Format: functional, cell-based.

The next series has as its system Plasma. As to the kind of experiment: Stability in Wistar rat assessed as parent compound level in plasma at 10 mg/kg, po administered as single dose measured at 3 hrs post dose by LC-HRMS analysis. To be noted: in vivo. Format: ADME, organism-based. An outline of the steps:
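Rats dosed orally at 10 mg/kg or 5 mg/kg. Plasma taken at 3.0 h after dosing. Parent and metabolites detected by extracted ion chromatograms.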

For series [2], the system named is ADP-stimulated platelet aggregation. As to the kind of experiment: Toxicity in guinea pig assessed as inhibition of ADP-stimulated platelet aggregation at 10 mg/kg, po pretreated for 2 hrs followed by ADP stimulation measured after 5 mins. The class given is organism-based, Cavia porcellus. To be noted: in vivo.
For series [3], the system named is Cavia porcellus. Briefly: In vivo antagonist activity at PAR1 in guinea pig assessed as inhibition of TRAP-stimulated platelet aggregation at 10 mg/kg, po pretreated for 2 hrs followed by TRAP stimulation measured after 5 mins. The class given is functional.
Series [4] concerns Cavia porcellus. Briefly: In vivo antagonist activity at PAR1 in guinea pig assessed as inhibition of thrombin-stimulated platelet aggregation at 10 mg/kg, po pretreated for 2 hrs followed by thrombin stimulation measured after 5 mins. The class given is functional.
For series [5], the system named is collagen-stimulated platelet aggregation. As to the kind of experiment: Toxicity in guinea pig assessed as inhibition of collagen-stimulated platelet aggregation at 10 mg/kg, po pretreated for 2 hrs followed by collagen stimulation measured after 5 mins. The class given is organism-based, Cavia porcellus. To be noted: in vivo.

Bounds are passed on as bounds.

For `CO[C@@H]1CC[C@]2(C)[C@H](CC[C@@]3(CO3)[C@H]2/C=C/c2ccc(-c3cccc(F)c3)cn2)[C@]1(C)CO`, the IC50 (commonly the concentration needed to halve the response being measured) in series [1] came out at 14 µM.
On the same count and under the same terms, for `CC(=O)O[C@@H]1CC[C@@]2(C)[C@@H]3C(=O)OC[C@H]3CC[C@@H]2[C@]1(C)/C=C/c1ccc(-c2cccc(F)c2)cn1` the value was greater than 100 µM.
As for `C[C@@]1(C=O)[C@H](O)CC[C@@]2(C)[C@H](/C=C/c3ccc(-c4cccc(F)c4)cn3)[C@@H](C3SCCS3)CC[C@H]12`, the IC50 in series [1] is greater than 100 µM.
The same measure, in the same setting: for `C[C@]1(CO)[C@H]2CC[C@@]3(CO3)[C@@H](/C=C/c3ccc(-c4cccc(C(F)(F)F)c4)cn3)[C@]2(C)CC[C@H]1O` the value was 9.5 µM.
Still for that read-out and setting: to `COC(=O)[C@]1(C)[C@H](OC(N)=O)CC[C@@]2(C)[C@H](/C=C/c3ccc(-c4cccc(F)c4)cn3)[C@@]3(CC[C@@H]21)CO3` belongs 8.7 µM.
Still for that read-out and setting: to `C[C@@]1(/C=C/c2ccc(-c3cccc(F)c3)cn2)[C@@H](OS(C)(=O)=O)CC[C@@]2(C)[C@@H]3C(=O)OC[C@H]3CC[C@H]12` belongs greater than 100 µM.
With `C[C@@]1(C=O)[C@H](O)CC[C@@]2(C)[C@H](/C=C/c3ccc(-c4cccc(F)c4)cn3)[C@@]3(CC[C@H]12)CO3`, the IC50 in series [1] stood at 3 µM. Further, the Stability entry in the series on Plasma was “Unstable”.
Take `C[C@@]1(/C=C/c2ccc(-c3cccc(F)c3)cn2)[C@H]2CC[C@@H]3COC(=O)[C@H]3[C@]2(C)CC[C@H]1OC(N)=O`: in series [1], the IC50 came to 12 µM.
Same read-out and setting: for `CCCC(=O)O[C@@H]1CC[C@@]2(C)[C@H](/C=C/c3ccc(-c4cccc(F)c4)cn3)[C@@]3(CC[C@@H]2[C@]1(C)C(=O)OC)CO3` the value was greater than 100 µM.
Same read-out and setting: to `C[C@]1(/C=C/c2ccc(-c3cccc(F)c3)cn2)[C@H]2CC[C@@H]3COC(=O)[C@H]3[C@]2(C)CC[C@@H]1O` belongs 19 µM; to `C[C@@]1(/C=C/c2ccc(-c3cccc(F)c3)cn2)[C@@H](OC(N)=O)CC[C@@]2(C)[C@@H]3C(=O)OC[C@H]3CC[C@H]12`, 20 µM; to `C[C@@]1(C=O)[C@H](O)CC[C@@]2(C)[C@H](/C=C/c3ccc(-c4cccc(F)c4)c[n+]3[O-])[C@@]3(CC[C@H]12)CO3`, greater than 100 µM.
The same measure, in the same setting: for `CC1(C)OC[C@@]2(C)[C@H]3CC[C@@]4(CO4)[C@@H](/C=C/c4ccc(-c5cccc(C(F)(F)F)c5)cn4)[C@]3(C)CC[C@H]2O1` the value was greater than 100 µM; for `CC(=O)O[C@H]1CC[C@@]2(C)[C@@H]3C(=O)OC[C@H]3CC[C@@H]2[C@]1(C)/C=C/c1ccc(-c2cccc(F)c2)cn1`, greater than 100 µM; for `CC1(C)OC[C@@]2(C)[C@H]3CC[C@@]4(CO4)[C@@H](/C=C/c4ccc(-c5cccc(F)c5)cn4)[C@]3(C)CC[C@H]2O1`, greater than 100 µM.
Turning to `C[C@H]1CC[C@@H]2C(C)(C)C=CC[C@@]2(C)[C@@H]1/C=C/c1ccc(-c2cccc(F)c2)cn1`, the IC50 in series [1] is greater than 100 µM.
Still for that read-out and setting: to `CCCC(=O)O[C@H]1CC[C@@]2(C)[C@@H]3C(=O)OC[C@H]3CC[C@@H]2[C@]1(C)/C=C/c1ccc(-c2cccc(F)c2)cn1` belongs greater than 100 µM; to `C[C@]1(CN)[C@H]2CC[C@@]3(CO3)[C@@H](/C=C/c3ccc(-c4cccc(F)c4)cn3)[C@]2(C)CC[C@H]1O`, 23 µM.
Same read-out and setting: to `CC(=O)O[C@@H]1CC[C@@]2(C)[C@@H]3C(=O)OC[C@H]3CC[C@@H]2[C@@]1(C)/C=C/c1ccc(-c2cccc(F)c2)cn1` belongs greater than 100 µM.
For `CCCC(=O)O[C@@H]1CC[C@@]2(C)[C@H](/C=C/c3ccc(-c4cccc(F)c4)cn3)[C@@H](C)CC[C@@H]2C1(C)C`, the IC50 in series [1] is greater than 100 µM.
As for `C[C@@]1(/C=C/c2ccc(-c3cccc(F)c3)cn2)[C@H](O)CC[C@@]2(C)[C@@H]3C(=O)OC[C@H]3CC[C@H]12`, the IC50 in series [1] is greater than 100 µM.
As for `C[C@]1(CO)[C@H]2CC[C@](C)(O)[C@@H](/C=C/c3ccc(-c4cccc(F)c4)cn3)[C@]2(C)CC[C@H]1O`, the IC50 in series [1] was found to be 55 µM.
On to `COC[C@@]1(C)[C@H]2CC[C@@]3(CO3)[C@@H](/C=C/c3ccc(-c4cccc(F)c4)cn3)[C@]2(C)CC[C@H]1O`, for which the IC50 in series [1] was determined as 8.1 µM.
On the same count and under the same terms, for `C[C@]1(CO)[C@H]2CC[C@@]3(CO3)[C@@H](CCc3ccc(-c4cccc(C(F)(F)F)c4)cn3)[C@]2(C)CC[C@H]1O` the value was 10 µM; for `C[C@]1(C=O)[C@H](O)CC[C@@]2(C)[C@H](/C=C/c3ccc(-c4cccc(F)c4)c[n+]3[O-])[C@@]3(CC[C@H]12)CO3`, greater than 100 µM; for `COC(=O)[C@]1(C)[C@H](OC(C)=O)CC[C@@]2(C)[C@H](/C=C/c3ccc(-c4cccc(F)c4)cn3)[C@@]3(CC[C@@H]21)CO3`, greater than 100 µM.
Same read-out and setting: to `C[C@]1(/C=C/c2ccc(-c3cccc(F)c3)cn2)[C@H]2CC[C@@H]3COC(=O)[C@H]3[C@]2(C)CC[C@H]1OC(N)=O` belongs 21 µM; to `C[C@]1(CO)[C@H]2CC[C@@]3(CO3)[C@@H](CCc3ccc(-c4cccc(F)c4)cn3)[C@]2(C)CC[C@H]1O`, 14 µM.
For the compound `C[C@@]1(/C=C/c2ccc(-c3cccc(F)c3)cn2)[C@H]2CC[C@@H]3COC(=O)[C@H]3[C@]2(C)CC[C@@H]1O`, the IC50 in series [1] was greater than 100 µM.
On to `C[C@@]12CC[C@@H](O)[C@@](C)(C(=O)O)[C@H]1CC[C@@]1(CO1)[C@H]2/C=C/c1ccc(-c2cccc(F)c2)cn1`, for which the IC50 in series [1] worked out at 29 µM.
On to `C[C@]1(/C=C/c2ccc(-c3cccc(F)c3)cn2)[C@@H](OC(N)=O)CC[C@@]2(C)[C@@H]3C(=O)OC[C@H]3CC[C@H]12`, for which the IC50 in series [1] was greater than 100 µM.
The same measure, in the same setting: to `CNC[C@@]1(C)[C@H]2CC[C@@]3(CO3)[C@@H](/C=C/c3ccc(-c4cccc(F)c4)cn3)[C@]2(C)CC[C@H]1O` belongs 17 µM.
Same read-out and setting: for `C[C@@]1(/C=C/c2ccc(-c3cccc(F)c3)cn2)[C@H]2CC[C@@H]3COC(=O)[C@H]3[C@]2(C)CC[C@H]1OS(C)(=O)=O` the value was greater than 100 µM; for `CCOC(=O)O[C@@H]1CC[C@@]2(C)[C@H](/C=C/c3ccc(-c4cccc(F)c4)cn3)[C@@H](C)CC[C@@H]2C1(C)C`, greater than 100 µM; for `C[C@]1(/C=C/c2ccc(-c3cccc(F)c3)cn2)[C@H](O)CC[C@@]2(C)[C@@H]3C(=O)OC[C@H]3CC[C@H]12`, greater than 100 µM.
Same read-out and setting: to `CCCC(=O)O[C@@H]1CC[C@@]2(C)[C@@H]3C(=O)OC[C@H]3CC[C@@H]2[C@@]1(C)/C=C/c1ccc(-c2cccc(F)c2)cn1` belongs greater than 100 µM; to `CC1CC[C@@H]2C(C)(C)[C@H](OC(N)=O)CC[C@@]2(C)[C@@H]1/C=C/c1ccc(-c2cccc(F)c2)cn1` (single isomer, unassigned), 32 µM.
Regarding `CC1CC[C@@H]2C(C)(C)[C@H](OS(C)(=O)=O)CC[C@@]2(C)[C@@H]1/C=C/c1ccc(-c2cccc(F)c2)cn1` (single isomer, unassigned), the IC50 in series [1] came to 87 µM.
The same measure, in the same setting: to `CC1CC[C@@H]2[C@](C)(C=O)[C@H](O)CC[C@@]2(C)[C@@H]1/C=C/c1ccc(-c2cccc(F)c2)cn1` (single isomer, unassigned) belongs 1.5 µM; to `CC(=O)O[C@@H]1CC[C@@]2(C)[C@H](/C=C/c3ccc(-c4cccc(F)c4)cn3)C(C)CC[C@@H]2C1(C)C` (single isomer, unassigned), greater than 100 µM; to `C[C@@]12CC[C@@H](O)[C@@](C)(C3SCCS3)[C@H]1CCC(C1SCCS1)[C@H]2/C=C/c1ccc(-c2cccc(F)c2)cn1` (single isomer, unassigned), greater than 100 µM.
Take `CCOC(=O)N[C@@H]1CC[C@@H]2[C@@H](C1)C[C@H]1C(=O)O[C@H](C)[C@H]1[C@H]2/C=C/c1ccc(-c2cccc(F)c2)cn1` [VORAPAXAR]: the results for the inhibition at 5 min in series [2] and in series [5] were 3% and 0.9%, respectively. The IC50 in series [1] amounted to 0.064 µM. Besides, the values for the inhibition in vivo at 10 mg/kg with Cavia porcellus [3] and in the series on Cavia porcellus [4] were 98.3% and 93.4%, respectively.

(Values after ChEMBL document CHEMBL4038330, “Discovery of Potent Orally Active Protease-Activated Receptor 1 (PAR1) Antagonists Based on Andrographolide” (J Med Chem, 2017).)
